From PubChem
Hits are enriched below; roughly 0.58% of the tested compounds scored in any of these assays.
miR122 inh = miR-122 inhibition in Huh7 cells. actives 0.3% (n = 340,000). Huh7 miR-122 Renilla luciferase sensor, 48 h; neutral wells = 0, positive control = 100. AID 602342. activation (reporter increase), % at 12.5 µM;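 active means mean replicate activation score at least 90 and every replicate individually at or above 90; inconclusive means only one of the two criteria met; inactive means neither criterion met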;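 further: higher luciferase means less miR-122 activity so hits act as miR-122 inhibitors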
PvdQ acylase = blocks Pseudomonas aeruginosa PvdQ acylase activity. purified PvdQ acylase, fluorescence plate reader. inhibition, % at 10 µM. actives 0.063% (n = 340,000). AID 488965; in the data active means inhibition above about 30%, passing the limit was not always enough; inconclusive means no clear call, values can overlap the other calls;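 further: 0% = vehicle neutral wells and 100% = reference inhibitor wells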
ERp5 block = inhibitors of human ERp5; AID 651711; actives 0.05% (n = 350,000); ERp5 insulin aggregation, absorbance 650 nm, 90 min; inhibition, % at 9.99 µM; Q15084;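 active means mean replicate inhibition above about 25%, with every replicate also reaching it, limit read from the data, passing the limit was not always enough; inconclusive means only one of those two criteria met; inactive means neither criterion met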
Cneo AK release = Cryptococcus neoformans lysis via adenylate kinase release; C. neoformans lysis, adenylate kinase release luminescence, 4 h; normalised: neutral wells 0, clomiphene wells 100; lysis activity, % at 15 µM; AID 651654; actives 0.2% (n = 360,000);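 active means mean lysis activity across replicates of at least 80%, whatever share of replicates individually reach that level; inactive means mean lysis activity below 80%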
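Assay system: Cryptococcus neoformans yeast cells / Dosing: single-point compound dose / Timing: 4 h at 37 °C static, read 1 h later / Measured by: luminescence of released adenylate kinase using an AK detection reagent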
PglD inh = inhibitors of Campylobacter jejuni PglD acetyltransferase. purified PglD enzyme, DTNB colorimetric CoA detection. actives 0.098% (n = 360,000). inhibition, % at 12.5 µM; in the data active means inhibition above about 16%, passing the limit was not always enough; inconclusive means no clear call, values can overlap the other calls
PDI inh = blocks human protein disulfide isomerase activity; P07237; PDI insulin aggregation turbidity, A650, 90 min; inhibition, % at 10 µM; actives 0.052% (n = 350,000);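 active means mean inhibition across replicates of 30% or more, whatever share of single replicates reach that level; inconclusive means mean inhibition below 30% while every single replicate reaches 30%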
Target sequence (P07237 whole entry, looked up): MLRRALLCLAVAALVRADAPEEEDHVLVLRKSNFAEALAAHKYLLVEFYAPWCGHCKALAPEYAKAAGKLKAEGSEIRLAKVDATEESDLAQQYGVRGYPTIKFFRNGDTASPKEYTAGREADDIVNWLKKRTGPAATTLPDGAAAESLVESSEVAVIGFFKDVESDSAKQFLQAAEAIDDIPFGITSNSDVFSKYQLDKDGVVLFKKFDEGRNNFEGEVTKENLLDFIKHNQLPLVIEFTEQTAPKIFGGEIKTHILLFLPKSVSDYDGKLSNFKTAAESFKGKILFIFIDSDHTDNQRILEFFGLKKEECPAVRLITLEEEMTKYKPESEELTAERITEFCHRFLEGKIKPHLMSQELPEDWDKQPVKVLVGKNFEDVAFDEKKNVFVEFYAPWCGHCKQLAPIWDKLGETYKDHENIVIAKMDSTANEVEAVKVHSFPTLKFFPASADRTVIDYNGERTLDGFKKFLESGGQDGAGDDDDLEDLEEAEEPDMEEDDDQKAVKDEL
Active calls of the source: *; ? = inconclusive; / = no result given; [ ] = remark or other dose.

SMILES | miR122 inh | PvdQ acylase | ERp5 block | Cneo AK release | PglD inh | PDI inh
O=C(C[C@@H]1CC[C@H]2[C@@H](COC[C@@H](O)CN2Cc2ccccc2)O1)N[C@@H]1CCN(Cc2ccccc2)C1 | -6.1[16.7 µM] | / | 0.4 | 50.4 | 3.2 | /
O=C(C[C@@H]1C[C@H]2c3cc(NC(=O)CC4CC4)ccc3O[C@H]2[C@@H](CO)O1)NCc1ccc(-c2ccccc2)cc1 | 6.5[16.7 µM] | / | 59.4* | 1.7 | -1.6 | /
O=C(C[C@H]1CC[C@@H]2[C@H](COC[C@H](O)CN2C(=O)C2CCCC2)O1)NCc1ccncc1 | 121.7*[16.7 µM] | / | -19.6 | 66.7 | 15.1 | /
C[C@H](CO)N1C[C@H](C)[C@H](CN(C)Cc2ccccn2)Oc2ncc(C3=CCCC3)cc2C1=O | 9.6[16.7 µM] | / | -0.5 | -0.4 | 0.4 | /
CN(C)C(=O)C[C@H]1CC[C@H]2[C@H](COc3ccc(NC(=O)C4CCC4)cc3C(=O)N2C)O1 | / | / | 3.8 | / | / | /
CCOC(=O)N1CCN(c2nc3ccccn3c(=O)c2C=O)CC1 | / | 31.2* | 1.5 | 53.2 | -0.6 | -3.2
C[C@H]1CN([C@@H](C)CO)C(=O)c2cc(NC(=O)CCN3CCOCC3)ccc2O[C@@H]1CN(C)Cc1ccc(C(=O)O)cc1 | 2.7[16.7 µM] | / | 0.7 | 102.6* | -1.4 | /
Cc1ccc(-c2ccc([C@@H]3[C@@H](CO)N4C(=O)CN(C(=O)Nc5cccc(F)c5)C[C@H]34)cc2)cc1 | / | / | -5.3 | / | / | /
C[C@@H]1CN([C@H](C)CO)C(=O)CCCn2cc(nn2)CO[C@H]1CN(C)C | -1.9[16.7 µM] | / | 14.4 | 37.7 | -2.4 | /
C[C@H]1CN([C@@H](C)CO)C(=O)c2cccc(NC(=O)C3CCCCC3)c2O[C@@H]1CN(C)Cc1ccc(C(F)(F)F)cc1 | 94.2*[16.7 µM] | / | -6.2 | -4.9 | -0.5 | /
C[C@H](CO)N1C[C@H](C)[C@@H](CN(C)C(=O)Nc2cccc3ccccc23)Oc2ccc(NC(=O)Nc3ccc(C(F)(F)F)cc3)cc2CC1=O | 31.4[16.7 µM] | / | -8.2 | -5.0 | 0.9 | /
COc1cccc(S(=O)(=O)Nc2ccc3c(c2)[C@H]2C[C@@H](CC(=O)N[C@@H](C)c4ccccc4)O[C@@H](CO)[C@H]2O3)c1 | -4.7[16.7 µM] | / | -10.8 | -2.7 | -4.7 | /
CNC(=O)C[C@H]1CC[C@H]2[C@H](COc3ccc(NC(=O)Nc4ccccc4)cc3C(=O)N2C)O1 | 9.3[16.7 µM] | / | 0.4 | 94.1* | 2.6 | /
O=C(C1CC1)N1CC[C@@H]2[C@@H](CO)Nc3ccc(Br)cc3[C@@H]21 | -5.3[16.7 µM] | / | ? | -0.9 | -1.3 | /
COc1ccc(S(=O)(=O)N(C)C[C@@H]2Oc3ncc(C#Cc4ccccc4)cc3C(=O)N([C@H](C)CO)C[C@@H]2C)cc1 | -9.8[16.7 µM] | / | 11.5 | 62.5 | 3.4 | /
C[C@@H]1CN([C@H](C)CO)C(=O)Cc2cc(NC(=O)NC3CCCCC3)ccc2O[C@@H]1CN(C)Cc1ccccc1 | 35.1[16.7 µM] | / | ? | 91.6* | 3.2 | /
O=C1Nc2ccc(S(=O)(=O)NCCCO)c3cccc1c23 | 82.3 | -1.6 | 4.0 | -1.5 | -1.7 | 2.6
Cc1ccccc1NS(=O)(=O)c1cc(C(=O)Nc2cccc(N(C)S(C)(=O)=O)c2)ccc1C | / | -5.5 | / | 1.1 | 5.0 | -5.3
C[C@@H]1CN([C@@H](C)CO)C(=O)Cc2cc(NC(=O)Nc3ccccc3)ccc2O[C@@H]1CN(C)C(=O)Nc1ccc2c(c1)OCO2 | -8.7[16.7 µM] | / | -6.5 | -0.9 | -5.0 | /
O=S(=O)(NCc1ccco1)c1ccc(Cl)cc1Cl | 12.0 | -6.7 | 2.1 | 1.7 | -2.5 | -1.7
C[C@H](CO)N1C[C@H](C)[C@@H](CN(C)C(=O)CCCN(C)C)OCc2cn(nn2)CCCC1=O | -7.3 | / | -2.4 | -1.0 | 2.1 | 5.2
COc1ccc(C(CC(=O)N2CCCC2)c2c(OC)cc(OC)c3c(-c4ccccc4)cc(=O)oc23)cc1 (configuration not stated) | 67.3 | -14.3 | -2.4 | 1.4 | 2.9 | 0.1
N#Cc1cc([N+](=O)[O-])ccc1Oc1cccc(/C=N/NC(=O)c2cccc(Cl)c2)c1 | 17.5 | 63.0* | / | 0.1 | -9.7 | -1.4
C[C@@H]1CCCCO[C@H](CN(C)C(=O)C2CCCCC2)[C@@H](C)CN([C@@H](C)CO)C(=O)c2cc(NS(=O)(=O)c3ccc(F)cc3)ccc2O1 | -8.7[16.7 µM] | / | 3.4 | -0.2 | 0.7 | /
CCCC(C)NS(=O)(=O)c1ccc(OC)c(C)c1 (configuration not stated) | 152.6* | 11.1 | / | 1.2 | 0.1 | -5.8
CC(C)NC(=O)Nc1ccc2c(c1)CC(=O)N([C@H](C)CO)C[C@H](C)[C@H](CN(C)S(=O)(=O)c1ccc(Cl)cc1)O2 | 3.9[16.7 µM] | / | -0.5 | 88.8* | 0.0 | /
CCN(c1ccccc1)S(=O)(=O)c1cc(C(=O)Nc2ccccc2Cl)ccc1F | / | 48.6* | 11.9 | / | / | -5.3
O=C(C1CCOCC1)N1CC(=O)N2[C@@H](CO)[C@H](c3ccc(C#CC4CCCC4)cc3)[C@@H]2C1 | / | / | 4.2 | / | / | /
O=S(=O)(c1ccc(F)cc1)N1C[C@@H]2[C@H](c3ccccc31)[C@@H](CO)N2Cc1ccccc1Cl | 0.0[16.7 µM] | / | 1.7 | 91.6* | 5.2 | /
